Hits are enriched below; roughly 1.9% of the tested compounds scored in any of these assays.
RanGTP-Imp inh: inhibitors of RanGTP-importin-beta interaction, primary screen, biochemical, FRET, CFP-Ran, YFP-importin-beta, homogeneous. cell-free CFP-Ran/YFP-importin-beta FRET ratio. inhibition, % (no concentration beside the values). hit rate 1.1% among 300,000. AID 2216;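 active means more than half of the replicate wells show a fall in the fluorescence ratio signal beyond about 16%, limit read from the data, passing the limit was not always enough; inconclusive means exactly half of the replicate wells pass the set limit; inactive means fewer than half of replicates pass the limit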;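 further: 0% = DMSO wells and 100% = Ran loaded with GDP instead of GTP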
Runt-CBFb FRET: blocks binding of human RUNX1 Runt domain to CBFb | Cerulean-Runt/Venus-CBFb FRET ratio 530/480, 1 h | inhibition, % at 20 µM | hit rate 0.46% among 220,000 | AID 1496;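 active means inhibition over about 50% at 20 µM in the single-dose screen, limit read from the data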;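 further: 0% = DMSO wells and 100% = excess unlabeled CBFb competitor control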
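Buffer or medium: Tris pH 7.5 buffer with BSA. Assay system: Cerulean-labeled Runt domain protein. Amount: each fluorescent fusion protein 100 nM. Read-out basis: loss of energy transfer signal. Incubation: 1 h compound exposure, room temperature. Probe or stimulus: Venus-CBFb binding partner, 100 nM. Detection: FRET, excitation 422 nm, emission at 530 and 480 nm.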
Hck Nef HTS: inhibitors of human Hck kinase activated by Nef | Recombinant Hck-YEEI plus Nef, Z-Lyte FRET kinase assay | hit rate 0.68% among 220,000 | AID 463187 | inhibition, % at 20 µM | P08631;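 active means Hck-Nef kinase inhibition above about 50%, limit read from the data; inactive means inhibition below that limit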;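 further: 0% = DMSO with Hck plus Nef and 100% = Hck alone without Nef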
Target sequence (P08631 whole entry, looked up): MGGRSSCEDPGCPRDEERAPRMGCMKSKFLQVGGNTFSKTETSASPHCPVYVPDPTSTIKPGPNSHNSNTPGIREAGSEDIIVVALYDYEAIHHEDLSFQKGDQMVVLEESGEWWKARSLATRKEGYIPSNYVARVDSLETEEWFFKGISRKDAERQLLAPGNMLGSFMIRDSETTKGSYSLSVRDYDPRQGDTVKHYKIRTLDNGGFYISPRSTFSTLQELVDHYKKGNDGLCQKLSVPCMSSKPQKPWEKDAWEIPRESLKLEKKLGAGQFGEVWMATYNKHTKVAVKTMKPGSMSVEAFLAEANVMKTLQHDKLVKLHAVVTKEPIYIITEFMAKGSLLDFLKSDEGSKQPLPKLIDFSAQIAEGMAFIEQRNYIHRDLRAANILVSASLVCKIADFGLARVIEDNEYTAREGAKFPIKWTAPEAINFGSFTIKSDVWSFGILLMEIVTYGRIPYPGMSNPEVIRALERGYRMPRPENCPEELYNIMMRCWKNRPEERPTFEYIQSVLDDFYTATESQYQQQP
TbHK1 inh: T. brucei hexokinase 1 inhibition; inhibition, % at 10 µM; recombinant TbHK1, G6PDH-coupled NADH A340; AID 1430; hit rate 0.11% among 220,000;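 active means inhibition of 50% or more in the single-dose primary screen; inactive means inhibition below 50%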
Runt-SMMHC FRET: inhibitors of human RUNX1 Runt domain binding to CBFb-SMMHC | hit rate 0.74% among 220,000 | Q01196+Q13951 | Cerulean-Runt/Venus-CBFb-SMMHC FRET ratio 530/480, 1 h | inhibition, % at 20 µM;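 active means mean inhibition across duplicate retests at 20 µM reaching about 50%, limit read from the data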;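 further: 0% = DMSO wells and 100% = wells with excess untagged CBFb-SMMHC; inhibitors lower the FRET ratio by blocking Runt binding to CBFb-SMMHC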
Starred values were filed as active, the others as inactive; ? = inconclusive; · = no result shown; + = active, no number.

SMILES	RanGTP-Imp inh	Runt-CBFb FRET	Hck Nef HTS	TbHK1 inh	Runt-SMMHC FRET
CCN1C(=O)/C(=C/C=C2/CCCN2C)OC1=S	0.9	2.6	12.2	2.0	125.1*
COc1ccc(CNCc2ccncc2)c(OC)c1	5.9	·	·	·	·
CCOC(=O)c1cc2c(=O)n3ccccc3nc2n(C(C)C)c1=NC(=O)c1ccncc1	84.6*	92.4*	10.7	-13.7	169.8*
CC(C)(C)c1cnnn1-c1ccc(/C=N/Nc2ccc([N+](=O)[O-])cc2)cc1	33.8*	-27.5	3.5	-2.3	-24.0
CC(C)Cn1nc(NC(=O)c2ccco2)c2cc3ccccc3nc21	51.3*	30.1	-7.6	-3.4	75.2
COCCCn1c(=N)c(C(=O)NCC2CCCO2)cc2c(=O)n3ccccc3nc21 (stereo not drawn)	172.4*	12.5	+	-8.1	65.3*
CCOC(=O)N1CCN(C(=O)c2ccc3c(SCC(=O)O)c4c(nc3c2)CCCC4)CC1	-0.5	2.0	18.2	1.4	2.4
O=c1[nH]c2ccccc2nc1-c1c[nH]c2ccccc12	48.5*	·	·	·	·
CCN(CC)C(=O)COc1ccc2c3c(c(=O)oc2c1C)CCCC3	-4.2	·	·	·	·
CCOC(=O)C1CCN(C(=O)C2CCCN(S(=O)(=O)c3ccc(OCC)c(Cl)c3)C2)CC1 (stereo not drawn)	-1.3	·	·	·	·
CC(C)NC(=S)n1cc(C(=O)c2cc(Cl)cc(Cl)c2O)cn1	21.4*	·	·	·	·
CN1CCN(C2=CC3=CC(=C(C#N)C#N)CCC3CC2)CC1 (stereo not drawn)	·	-27.3	0.3	2.6	88.4*
O=C(O)C1Cc2c([nH]c3ccccc23)C(c2ccc3c(c2)OCO3)N1 (stereo not drawn)	-3.1	4.1	1.1	0.5	47.6
O=C(NC(=S)NCCO)c1sc2ccccc2c1Cl	-2.4	3.0	-0.1	0.7	-7.3
O=C(OC1C2CCC1C1CN(CCc3ccccc3)CC12)c1ccccc1 (stereo not drawn)	3.5	-3.5	6.2	9.2	2.3
FC(F)(F)c1cc(-c2cccs2)nc2cc(-c3cccs3)nn12	43.4*	-4.9	14.6	-3.7	-31.7
Cc1nn(CC(=O)O)c(C)c1Cl	-1.9	-1.4	0.3	-4.6	0.7
COc1ccc(C2C3=C(CC(C)(C)CC3=O)N(C)C3=C2C(=O)CC(C)(C)C3)cc1OC	9.2	·	·	·	·
CCOC(=O)CN=C/C(C(C)=O)=C(/C)O	62.7*	0.6	3.5	4.2	0.0
CCc1cccc(C)c1NC(=O)COC(=O)c1c2c(nc3ccccc13)/C(=C\c1cccs1)CCC2	3.9	-11.4	5.1	-13.6	-24.3
CC1(C)CC(=O)C=C(Nc2cccc(O)c2)C1	44.6*	1.2	2.8	-31.0	3.1
Cc1ccc2c3c(cccc13)-c1ccccc1C2=O	63.7*	19.2	5.7	18.8	63.2*
CCC(C)n1c(=N)c(C#N)cc2c(=O)n3cccc(C)c3nc21 (stereo not drawn)	-0.3	104.5*	40.3	-4.6	91.1*
COc1ccc(CC2NCCC3=CC(=O)CCC32)cc1O (stereo not drawn)	28.7*	·	·	·	·
CC1CCCN(C(=O)COC(=O)c2ccc3[nH]c4c(c3c2)CCCC4)C1 (stereo not drawn)	11.6	·	·	·	·
SMILES	RanGTP-Imp inh	Runt-CBFb FRET	Hck Nef HTS	TbHK1 inh	Runt-SMMHC FRET
Cc1ccc2nc(/C(C#N)=C/c3ccccc3C(=O)O)[nH]c2c1	8.4	·	·	·	·
COc1ccc(CC(=O)Nc2nncs2)cc1OC	2.5	88.6*	2.6	6.1	82.9
O=C(O)c1nn(CCOc2ccc(Cl)cc2Cl)c(=O)c2ccccc12	1.6	·	·	·	·
CCn1cc(/C=N/NC(=O)COc2cccc3cccnc23)c2ccccc21	-0.6	-3.7	25.9	-9.4	1.2
Fc1ccc(CSc2nc3ncccc3[nH]2)cc1	?	102.4*	-0.7	6.9	109.9
COc1ccc(S(=O)(=O)N(C(=O)c2ccco2)c2cc3sc(=O)oc3c3ccccc23)cc1	3.9	8.9	3.3	-1.7	43.4
CCc1ccc(C(=O)C(C)OC(=O)C2COc3ccccc3O2)cc1 (stereo not drawn)	-3.1	-2.7	3.0	33.8	1.4
O=C(O)c1ccc(N/N=C/C=C/c2ccccc2)cc1	85.4*	19.5	25.7	-18.4	20.7
Cc1ccc2nc3c(cc2c1)c(NC(=O)c1ccco1)nn3CC(C)C	78.4*	49.8	17.1	19.5	81.2*
Cc1nc(Cl)c2c(n1)NC1=C(O2)C(=O)CCC1	-1.6	-43.9	-7.1	-8.4	73.2*
CCCn1c(=N)c(S(=O)(=O)c2ccccc2)cc2c(=O)n3cccc(C)c3nc21	144.6*	·	·	·	·
CCCCCn1c(=N)c(S(=O)(=O)c2ccc(Cl)cc2)cc2c(=O)n3cccc(C)c3nc21	67.3*	·	·	·	·
Cc1cc(/C=c2/sc3nc4ccccc4n3c2=O)c(C)n1-c1ccccn1	15.5*	8.1	1.3	-24.7	6.1
CC1CCCN(c2nc3ccccc3nc2C(C#N)S(=O)(=O)c2ccccc2)C1 (stereo not drawn)	-3.2	-14.2	-0.1	-3.7	-47.4
Cc1nn(-c2ccccc2)c(Oc2ccccc2)c1C=O	4.1	0.0	1.8	-5.2	0.7
COc1ccc(-c2c(C#N)c(N)nc3c2CCC3)cc1	-6.2	45.0	9.6	-5.0	97.2*
CCOC(=O)c1cc2c(=O)n3cccc(C)c3nc2n(Cc2ccco2)c1=NC(=O)c1cccnc1	·	102.2*	14.7	-14.3	62.6*
CCOc1ccc(C2C(C(=O)C3CC3)N3C=C(C#N)C=CC3C2(C#N)C#N)cc1 (stereo not drawn)	30.2*	1.6	4.3	-24.0	1.3
O=C(Nc1ccnn1C1CCN(C2CCC2)CC1)c1ccccc1	4.4	·	·	·	·
O=C(CC(=O)Nc1cccc(F)c1)Nc1cccc(F)c1	-1.1	·	·	·	·
C/C(=N/NC(=O)c1ccncc1)c1cc2ccc(O)cc2oc1=O	·	19.2	5.5	-11.1	63.1*
Cc1ccc(S(=O)(=O)NCCC(=O)Oc2ccc3ccc(=O)oc3c2)cc1	7.9	35.7	93.1*	-21.6	55.9*
N#Cc1ccccc1Sc1ccccc1C(=O)OCc1nnc(-c2ccccc2)o1	-3.0	-1.4	5.0	58.1*	-2.3
COc1ccc(S(=O)(=O)NCCc2cn3nc(C)c(C)nc3n2)cc1C	11.0	·	·	·	·
NNc1nc(Nc2ccccc2)nc(Nc2ccccc2)n1	-2.8	3.1	-0.4	1.0	2.5
SMILES	RanGTP-Imp inh	Runt-CBFb FRET	Hck Nef HTS	TbHK1 inh	Runt-SMMHC FRET
CC(=O)c1c(N2CCN(c3cccc(Cl)c3)CC2)nc(=S)n(-c2ccccc2)c1C	46.4*	6.4	1.3	-12.5	7.7
C=CCn1c(O)c(C=Nc2ccccc2)sc1=S	-2.7	1.5	12.8	0.4	12.4
N#CC1=C(N)SC(N)=C(C#N)C1CCc1ccccc1	?	25.9	5.0	-9.3	38.9
COc1ccccc1/C=C/C(=O)OCC(=O)c1c(N)n(C)c(=O)n(C)c1=O	0.2	-4.3	3.6	-9.7	1.2
Cc1ccnc(OC(C(=O)O)C(OCc2ccccc2)(c2ccc(F)cc2)c2ccc(F)cc2)n1 (stereo not drawn)	-0.6	·	·	·	·
N#Cc1c2ccccc2nc2ccccc12	18.2*	44.6	43.4	-19.4	97.9*

Source: PubChem BioAssay (several laboratories)
